From ChEMBL document CHEMBL5058577, “EUbOPEN Chemogenomics Library 2 (Multiplex)” (2022)

Tested on: HEK-293T
Assay: Multiplex assay against HEK293T
Assay type: toxicity, cell-based
Details: human
Outline: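 At seeding, live cells were stained with Hoechst33342, BioTracker Green Microtubule Cytoskeleton Dye, MitoTracker Red and Annexin V Alexa Fluor 680. After compound addition they were imaged on a CQ1 microscope at 37°C and 5% CO2, and CellPathfinder machine-learning gating sorted them into Hoechst high-intensity objects or normal cells, with normal cells further split into healthy, pyknosed or fragmented nuclei and pyknosed cells into mitotic or apoptotic. Tubulin, mitochondrial-mass and membrane-permeability phenotypes are given as per cents of cells with healthy nuclei.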

[1] = 12 h, 1 µM, compound concentration 1 uM, replicate 1
[2] = 12 h, 1 µM, compound concentration 1 uM, replicate 2
[3] = 12 h, 10 µM, compound concentration 10 uM, replicate 1
[4] = 12 h, 10 µM, compound concentration 10 uM, replicate 2
[5] = 24 h, 1 µM, compound concentration 1 uM, replicate 1
[6] = 24 h, 1 µM, compound concentration 1 uM, replicate 2
[7] = 24 h, 10 µM, compound concentration 10 uM, replicate 1
[8] = 24 h, 10 µM, compound concentration 10 uM, replicate 2
[9] = 48 h, 1 µM, compound concentration 1 uM, replicate 1
[10] = 48 h, 1 µM, compound concentration 1 uM, replicate 2
[11] = 48 h, 10 µM, compound concentration 10 uM, replicate 1
[12] = 48 h, 10 µM, compound concentration 10 uM, replicate 2

With CCCCC1=NC2(CCCC2)C(=O)N1Cc1ccc(-c2ccccc2-c2nnn[nH]2)cc1 [IRBESARTAN] the “Population Apoptotic (%)” value [1] was 24%, the “Population Fragmented Nuclei (%)” value [1] was 9% and the “Population Healthy Nuclei (%)” value [1] was 79%. For the same molecule, the “Population Hoechst High Intensity Objects (%)” value [1] was 9%, the “Population Membrane Permeable-Phenotype (%)” value [1] was 0% and the “Population Mitochondria Different-Phenotype (%)” value [1] was 34%. For the same molecule, the “Population Mitotic Cells (%)” value [1] was 75%, the “Population Normal (%)” value [1] was 91% and the “Population Pyknosed Nuclei (%)” value [1] was 10%. The “Population Tubulin-Different-Phenotype (%)” value [1] was 17%, the “Total Cell Count” value [1] was 500 and the “Population Apoptotic (%)” value [2] was 28%. The “Population Fragmented Nuclei (%)” value [2] was 8%, the “Population Healthy Nuclei (%)” value [2] was 78% and the “Population Hoechst High Intensity Objects (%)” value [2] was 4%. For the same molecule, the “Population Mitochondria Different-Phenotype (%)” value [2] was 63%, the “Population Mitotic Cells (%)” value [2] was 71% and the “Population Normal (%)” value [2] was 95%. For the same molecule, the “Population Pyknosed Nuclei (%)” value [2] was 12%, the “Population Tubulin-Different-Phenotype (%)” value [2] was 20% and the “Total Cell Count” value [2] was 353. The “Population Apoptotic (%)” value [3] was 50%, the “Population Fragmented Nuclei (%)” value [3] was 7% and the “Population Healthy Nuclei (%)” value [3] was 70%. The “Population Hoechst High Intensity Objects (%)” value [3] was 5%, the “Population Membrane Permeable-Phenotype (%)” value [3] was 2% and the “Population Mitochondria Different-Phenotype (%)” value [3] was 46%. The “Population Mitotic Cells (%)” value [3] was 50%, the “Population Normal (%)” value [3] was 94% and the “Population Pyknosed Nuclei (%)” value [3] was 22%. For the same molecule, the “Population Tubulin-Different-Phenotype (%)” value [3] was 50%, the “Total Cell Count” value [3] was 219 and the “Population Apoptotic (%)” value [4] was 56%. For the same molecule, the “Population Fragmented Nuclei (%)” value [4] was 6%, the “Population Healthy Nuclei (%)” value [4] was 78% and the “Population Hoechst High Intensity Objects (%)” value [4] was 13%. For the same molecule, the “Population Membrane Permeable-Phenotype (%)” value [4] was 0%, the “Population Mitochondria Different-Phenotype (%)” value [4] was 66% and the “Population Mitotic Cells (%)” value [4] was 43%. The “Population Normal (%)” value [4] was 86%, the “Population Pyknosed Nuclei (%)” value [4] was 15% and the “Population Tubulin-Different-Phenotype (%)” value [4] was 33%. For the same molecule, the “Total Cell Count” value [4] was 351, the “Population Apoptotic (%)” value [5] was 31% and the “Population Fragmented Nuclei (%)” value [5] was 9%. For the same molecule, the “Population Healthy Nuclei (%)” value [5] was 79%, the “Population Hoechst High Intensity Objects (%)” value [5] was 4% and the “Population Membrane Permeable-Phenotype (%)” value [5] was 0%. For the same molecule, the “Population Mitochondria Different-Phenotype (%)” value [5] was 24%, the “Population Mitotic Cells (%)” value [5] was 68% and the “Population Normal (%)” value [5] was 95%. The “Population Pyknosed Nuclei (%)” value [5] was 10%, the “Population Tubulin-Different-Phenotype (%)” value [5] was 15% and the “Total Cell Count” value [5] was 625. The “Population Apoptotic (%)” value [6] was 34%, the “Population Healthy Nuclei (%)” value [6] was 80% and the “Population Hoechst High Intensity Objects (%)” value [6] was 7%. For the same molecule, the “Population Mitochondria Different-Phenotype (%)” value [6] was 45%, the “Population Mitotic Cells (%)” value [6] was 65% and the “Population Normal (%)” value [6] was 92%. For the same molecule, the “Population Pyknosed Nuclei (%)” value [6] was 9%, the “Population Tubulin-Different-Phenotype (%)” value [6] was 14% and the “Total Cell Count” value [6] was 456. The “Population Apoptotic (%)” value [7] was 27%, the “Population Fragmented Nuclei (%)” value [7] was 6% and the “Population Healthy Nuclei (%)” value [7] was 77%. The “Population Hoechst High Intensity Objects (%)” value [7] was 3%, the “Population Membrane Permeable-Phenotype (%)” value [7] was 1% and the “Population Mitochondria Different-Phenotype (%)” value [7] was 37%. The “Population Mitotic Cells (%)” value [7] was 72%, the “Population Normal (%)” value [7] was 96% and the “Population Pyknosed Nuclei (%)” value [7] was 15%. The “Population Tubulin-Different-Phenotype (%)” value [7] was 32%, the “Total Cell Count” value [7] was 287 and the “Population Apoptotic (%)” value [8] was 41%. The “Population Fragmented Nuclei (%)” value [8] was 11%, the “Population Hoechst High Intensity Objects (%)” value [8] was 10% and the “Population Membrane Permeable-Phenotype (%)” value [8] was 0%. The “Population Mitochondria Different-Phenotype (%)” value [8] was 49%, the “Population Mitotic Cells (%)” value [8] was 58% and the “Population Normal (%)” value [8] was 89%. The “Population Pyknosed Nuclei (%)” value [8] was 11%, the “Population Tubulin-Different-Phenotype (%)” value [8] was 22% and the “Total Cell Count” value [8] was 434. For the same molecule, the “Population Apoptotic (%)” value [9] was 29%, the “Population Fragmented Nuclei (%)” value [9] was 11% and the “Population Healthy Nuclei (%)” value [9] was 81%. The “Population Hoechst High Intensity Objects (%)” value [9] was 3%, the “Population Membrane Permeable-Phenotype (%)” value [9] was 0% and the “Population Mitochondria Different-Phenotype (%)” value [9] was 21%. The “Population Mitotic Cells (%)” value [9] was 70%, the “Population Normal (%)” value [9] was 96% and the “Population Pyknosed Nuclei (%)” value [9] was 7%. The “Population Tubulin-Different-Phenotype (%)” value [9] was 15%, the “Total Cell Count” value [9] was 958 and the “Population Apoptotic (%)” value [10] was 23%. For the same molecule, the “Population Fragmented Nuclei (%)” value [10] was 9%, the “Population Healthy Nuclei (%)” value [10] was 84% and the “Population Hoechst High Intensity Objects (%)” value [10] was 2%. For the same molecule, the “Population Membrane Permeable-Phenotype (%)” value [10] was 1%, the “Population Mitochondria Different-Phenotype (%)” value [10] was 19% and the “Population Mitotic Cells (%)” value [10] was 76%. The “Population Normal (%)” value [10] was 97%, the “Population Pyknosed Nuclei (%)” value [10] was 6% and the “Population Tubulin-Different-Phenotype (%)” value [10] was 8%. The “Total Cell Count” value [10] was 705, the “Population Apoptotic (%)” value [11] was 25% and the “Population Fragmented Nuclei (%)” value [11] was 15%. The “Population Healthy Nuclei (%)” value [11] was 75%, the “Population Hoechst High Intensity Objects (%)” value [11] was 1% and the “Population Membrane Permeable-Phenotype (%)” value [11] was 0%. The “Population Mitochondria Different-Phenotype (%)” value [11] was 21%, the “Population Mitotic Cells (%)” value [11] was 75% and the “Population Normal (%)” value [11] was 98%. For the same molecule, the “Population Pyknosed Nuclei (%)” value [11] was 9%, the “Population Tubulin-Different-Phenotype (%)” value [11] was 15% and the “Total Cell Count” value [11] was 473. For the same molecule, the “Population Apoptotic (%)” value [12] was 46%, the “Population Fragmented Nuclei (%)” value [12] was 12% and the “Population Healthy Nuclei (%)” value [12] was 80%. For the same molecule, the “Population Hoechst High Intensity Objects (%)” value [12] was 3%, the “Population Mitochondria Different-Phenotype (%)” value [12] was 26% and the “Population Mitotic Cells (%)” value [12] was 53%. For the same molecule, the “Population Normal (%)” value [12] was 96%, the “Population Pyknosed Nuclei (%)” value [12] was 6% and the “Total Cell Count” value [12] was 684.
